Laboratory results reported in ChEMBL document CHEMBL4387794, “Constituents of the Edible Leaves of Melicope pteleifolia with Potential Analgesic Activity” (J Nat Prod, 2019).
Active and inactive are the calls of the source. No cut-off for these calls is given here.

Columns and labels:
[1] = test system: HaCaT; experiment: Cytotoxicity in human HaCaT cells assessed as reduction in cell viability at 50 uM incubated for 2 4 hrs by MTT assay; assay type: cell-based
Outline: (§1)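 MTT viability in HaCaT cells seeded at 10^4 cells/well. After 12 h, compounds added in serum-free medium for 24 h, then MTT 4 h. Formazan dissolved in DMSO, absorbance read at 550 nm. Triplicate wells, experiments repeated at least three times.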

[2] = test system: HaCaT; experiment: Antipyretic activity in human HaCaT cells assessed as inhibition of TNFalpha-induced PGE2 production at 50 uM pre-incubated for 2 hrs before TNFalpha stimulation for 24 hrs by ELISA; assay type: functional, cell-based
Outline: (§2)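 HaCaT keratinocytes, seeded at 1.5 × 10^5 cells/well and grown overnight, then serum-starved 12 h. Pretreated with compounds for 2 h, then stimulated 24 h with 20 ng/mL TNF-α; unstimulated cells as negative control. Supernatant PGE2 quantified by ELISA, absorbance 450 nm. Means ± SD of three independent experiments.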

[3] = test system: HaCaT; experiment: Antipyretic activity in human HaCaT cells assessed as inhibition of TNFalpha-induced PGE2 production at 100 uM pre-incubated for 2 hrs before TNFalpha stimulation for 24 hrs by ELISA; assay type: functional, cell-based; outline: as §2
[4] = test system: HaCaT; experiment: Cytotoxicity in human HaCaT cells assessed as reduction in cell viability at 100 uM incubated for 2 4 hrs by MTT assay; assay type: cell-based; outline: as §1
[5] = test system: Mus musculus; experiment: Antipyretic activity in ICR mouse assessed as suppression of LPS-induced febrile response measured at 10 mg/kg, po administered 30 mins before LPS injection and measured up to 6 hrs post LPS injection; assay type: functional, organism-based
Outline: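 Male 8-week-old ICR mice, 5 per group, reverse 12 h light/dark cycle. Compound suspended in 0.5% carboxymethyl cellulose, given orally 30 min before i.p. LPS (0.5 mg/kg in pyrogen-free PBS). Baseline rectal Tb from six readings over 2 h, then Tb followed to 6 h post-LPS. Each hour compared to LPS group, Student t-test, p < 0.05.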

[6] = 50 uM, in the assay text read “at 50 uM” for “at 100 uM”

Compound | Activity [1] | inhibition [2] | inhibition [3, 6] | Activity [4] | inhibition ([3]; 100 uM) | Activity [5]
COc1cc(/C=C/C(=O)OC[C@H]2O[C@@H](c3c(O)c(C(C)=O)c(O)c([C@@H]4O[C@H](COC(=O)/C=C/c5ccc(O)cc5)[C@@H](O)[C@H](O)[C@H]4O)c3O)[C@H](O)[C@@H](O)[C@@H]2O)ccc1O | Non-Toxic | Active | Active | Toxic |  | 
CC(=O)c1c(O)c([C@@H]2O[C@H](CO)[C@@H](O)[C@H](O)[C@H]2O)c(O)c2c1O[C@@]1(C2)O[C@@H](CO)[C@H](O)[C@H]1O |  | Active |  | Non-Toxic | Active | 
CC(=O)c1c(O)c([C@@H]2O[C@H](CO)[C@@H](O)[C@H](O)[C@H]2O)c(O)c2c1O[C@]1(C2)O[C@H](CO)[C@@H](O)[C@H]1O |  | Active |  | Non-Toxic | Active | 
CC(=O)c1c(O)c([C@@H]2O[C@H](CO)[C@@H](O)[C@H](O)[C@H]2O)c(O)c([C@@H]2O[C@H](COC(=O)/C=C/c3ccc(O)cc3)[C@@H](O)[C@H](O)[C@H]2O)c1O |  | Active |  | Non-Toxic | Active | 
CC(=O)c1c(O)c([C@@H]2O[C@H](CO)[C@@H](O)[C@H](O)[C@H]2O)c(O)c([C@@H]2O[C@H](CO)[C@@H](O)[C@H](O)[C@H]2O)c1O |  | Active |  | Non-Toxic | Active | Active
CC(=O)c1c(O)c([C@@H]2O[C@H](CO)[C@@H](O)[C@H](O)[C@H]2O)c(O)c2c1O[C@]1(C2)O[C@H](CO)[C@@H](O)[C@@H]1O |  | Active |  | Non-Toxic | Active | 
CC(=O)c1c(O)c([C@@H]2O[C@H](CO)[C@@H](O)[C@H](O)[C@H]2O)c(O)c2c1O[C@@]1(C2)O[C@H](CO)[C@H](O)[C@@H]1O |  | Active |  | Non-Toxic | Active | 
COc1cc(/C=C/C(=O)OC[C@H]2O[C@@H](c3c(O)c(C(C)=O)c(O)c([C@@H]4O[C@H](CO)[C@@H](O)[C@H](O)[C@H]4O)c3O)[C@H](O)[C@@H](O)[C@@H]2O)ccc1O |  | Active |  | Non-Toxic | Active | 
CC(=O)c1c(O)c([C@@H]2O[C@H](COC(=O)/C=C/c3ccc(O)cc3)[C@@H](O)[C@H](O)[C@H]2O)c(O)c([C@@H]2O[C@H](COC(=O)/C=C/c3ccc(O)cc3)[C@@H](O)[C@H](O)[C@H]2O)c1O |  | Active |  | Non-Toxic | Active | 
CC(=O)c1c(O)c([C@@H]2O[C@H](CO)[C@@H](O)[C@H](O)[C@H]2O)c(O)c([C@@H]2O[C@H](COC(=O)c3ccccc3)[C@@H](O)[C@H](O)[C@H]2O)c1O |  | Active |  | Non-Toxic | Active | 
CC(=O)c1c(O)c([C@@H]2O[C@H](CO)[C@@H](O)[C@H](O)[C@H]2O)c(O)c2c1O[C@@]1(C2)O[C@H](CO)[C@@H](O)[C@@H]1O |  | Active |  | Non-Toxic | Active | 
CC(=O)c1c(O)c([C@@H]2O[C@H](CO)[C@@H](O)[C@H](O)[C@H]2O)c(O)c([C@@H]2O[C@H](COC(=O)[C@H]3[C@H](C(=O)OC[C@H]4O[C@@H](c5c(O)c(C(C)=O)c(O)c([C@@H]6O[C@H](CO)[C@@H](O)[C@H](O)[C@H]6O)c5O)[C@H](O)[C@@H](O)[C@@H]4O)[C@@H](c4ccc(O)cc4)[C@@H]3c3ccc(O)cc3)[C@@H](O)[C@H](O)[C@H]2O)c1O |  | Active |  | Non-Toxic | Active | 
CC(=O)Oc1ccccc1C(=O)O |  |  |  |  | Active | 
COc1cc(/C=C/C(=O)OC[C@H]2O[C@@H](c3c(O)c(C(C)=O)c(O)c([C@@H]4O[C@H](COC(=O)/C=C/c5ccc(O)c(OC)c5)[C@@H](O)[C@H](O)[C@H]4O)c3O)[C@H](O)[C@@H](O)[C@@H]2O)ccc1O | Non-Toxic | Active | Active | Toxic |  | 
